This passage reports Km, Vmax and Drug metabolism results from ChEMBL document CHEMBL3525985, “Regiospecificity and stereospecificity of human UDP-glucuronosyltransferases in the glucuronidation of estriol, 16-epiestriol, 17-epiestriol, and 13-epiestradiol” (Drug Metab Dispos, 2013).

One may read the Km as the substrate concentration at which the rate is half of its maximum. In general, Vmax refers to the rate approached at saturating substrate.

Common to all, as to type: ADME
In data set [1] the test system is Liver microsome. The data set can be described thus: Drug metabolism in human liver microsomes assessed as estriol-16-glucuronide formation after 15 to 60 mins by Michaelis-Menten equation analysis in presence of UDPGA. A digest of the protocol: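 Pooled human liver microsomes (30 donors), 0.5 or 10 µg, with alamethicin at 5% of total protein. Incubated with 50 mM phosphate pH 7.4, 10 mM MgCl₂, 5 mM UDPGA and 10% DMSO for 15–60 min at 37°C. Each glucuronide regioisomer quantified by HPLC, in triplicate, with substrate consumption at or below 10%.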
A general note: Liver microsomes are vesicles of endoplasmic reticulum, rich in cytochrome P450 enzymes.

Data set [2] deals with T1, UDP-glucuronosyltransferase 1A1 (Homo sapiens, UniProt P22309).
T1 sequence (P22309 whole entry): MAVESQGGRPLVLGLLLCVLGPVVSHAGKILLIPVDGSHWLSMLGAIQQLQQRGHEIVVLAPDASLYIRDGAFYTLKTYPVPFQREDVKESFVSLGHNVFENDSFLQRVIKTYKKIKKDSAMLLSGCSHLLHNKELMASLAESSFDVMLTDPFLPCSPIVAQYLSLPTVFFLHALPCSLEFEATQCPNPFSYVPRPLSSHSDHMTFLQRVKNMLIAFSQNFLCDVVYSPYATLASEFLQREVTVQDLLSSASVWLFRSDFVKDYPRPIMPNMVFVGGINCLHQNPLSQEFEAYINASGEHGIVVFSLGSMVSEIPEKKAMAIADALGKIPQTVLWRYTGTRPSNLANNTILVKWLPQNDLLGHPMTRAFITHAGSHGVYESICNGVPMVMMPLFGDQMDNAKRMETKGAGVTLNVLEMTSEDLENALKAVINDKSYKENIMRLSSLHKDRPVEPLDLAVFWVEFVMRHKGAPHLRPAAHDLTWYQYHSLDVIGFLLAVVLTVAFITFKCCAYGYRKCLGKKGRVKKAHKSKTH
The data set can be described thus: Drug metabolism assessed as recombinant human C-terminal His-tagged UGT1A1-mediated 16-epiestriol-3-glucuronide formation after 15 to 60 mins by Michaelis-Menten equation analysis in presence of UDPGA. As to conditions: recombinant enzyme.

The target of data set [3] is T2, UDP-glucuronosyltransferase 2B15 (Homo sapiens, UniProt P54855).
T2 sequence (P54855 whole entry): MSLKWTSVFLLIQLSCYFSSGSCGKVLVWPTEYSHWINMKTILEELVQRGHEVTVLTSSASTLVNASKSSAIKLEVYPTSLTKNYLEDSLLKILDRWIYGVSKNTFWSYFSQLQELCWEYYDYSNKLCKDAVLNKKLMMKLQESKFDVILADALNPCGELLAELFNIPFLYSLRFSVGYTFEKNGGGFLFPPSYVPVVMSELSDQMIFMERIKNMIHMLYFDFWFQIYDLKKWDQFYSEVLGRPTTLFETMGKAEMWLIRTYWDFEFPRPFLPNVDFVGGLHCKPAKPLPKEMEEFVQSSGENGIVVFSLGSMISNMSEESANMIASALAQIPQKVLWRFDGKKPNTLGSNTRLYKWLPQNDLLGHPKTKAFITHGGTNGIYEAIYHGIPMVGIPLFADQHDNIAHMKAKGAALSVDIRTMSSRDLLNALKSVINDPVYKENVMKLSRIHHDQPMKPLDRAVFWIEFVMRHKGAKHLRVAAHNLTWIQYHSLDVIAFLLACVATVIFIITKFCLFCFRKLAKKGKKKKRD
The data set is described as follows: Drug metabolism assessed as recombinant human C-terminal […]-mediated 16-epiestriol-3-glucuronide formation after 15 to 60 mins by Michaelis-Menten equation analysis in presence of UDPGA. As to conditions: recombinant enzyme.

Data set [4] addresses T2, UDP-glucuronosyltransferase 2B15. The data set can be described thus: Drug metabolism assessed as recombinant human C-terminal His-tagged UGT2B15-mediated 13-epiestradiol-3-glucuronide/13-epiestradiol-17-glucuronide formation at 200 uM after 15 to 60 mins by HPLC analysis in presence of UDPGA. As to conditions: recombinant enzyme, in the assay text read “UGT2B15-mediated” for “C-terminal His-tagged UGT2B15-mediated”. A digest of the protocol: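 UGT2B15 was a commercial enzyme without a His-tag, so rates were not normalized to expression. Screening used 200 μM substrate in triplicate, with membranes in 50 mM phosphate pH 7.4, 10 mM MgCl₂, 5 mM UDPGA and 10% DMSO. Incubation was 15–60 min at 37°C. The reaction was stopped with perchloric acid and analysed by HPLC. Controls lacked UDPGA.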

The target of data set [5] is UDP-glucuronosyltransferase 1A10 (Homo sapiens, UniProt Q9HAW8, F93G). The data set can be described thus: Drug metabolism assessed as human UGT1A10 F93G mutant-mediated 13-epiestradiol-3-glucuronide formation at 200 uM after 15 to 60 mins by HPLC analysis in presence of UDPGA. A digest of the protocol:
(§1)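 Screening at a single substrate concentration of 200 μM, in triplicate. The reaction used 5 or 50 µg of UGT-enriched insect cell membranes in 50 mM phosphate pH 7.4 with 10 mM MgCl₂ and 5 mM UDPGA, 10% final DMSO. Incubation was 15–60 min at 37°C. Perchloric acid stopped the reaction and supernatants were analysed by HPLC. Controls lacked UDPGA. Rates were normalized to relative UGT expression level.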

Data set [6] can be described thus: Drug metabolism in human intestine microsomes assessed as 17-epiestriol-3-glucuronide formation after 15 to 60 mins by Michaelis-Menten equation analysis in presence of UDPGA. A digest of the protocol: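 Pooled human intestine microsomes (6 donors), 0.5 or 10 µg, with alamethicin at 5% of total protein. Incubated with 50 mM phosphate pH 7.4, 10 mM MgCl₂, 5 mM UDPGA and 10% DMSO for 15–60 min at 37°C. Each glucuronide regioisomer quantified by HPLC, in triplicate, with substrate consumption at or below 10%.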

The target of data set [7] is T3, UDP-glucuronosyltransferase 1A8 (Homo sapiens, UniProt Q9HAW9).
T3 sequence (Q9HAW9 whole entry): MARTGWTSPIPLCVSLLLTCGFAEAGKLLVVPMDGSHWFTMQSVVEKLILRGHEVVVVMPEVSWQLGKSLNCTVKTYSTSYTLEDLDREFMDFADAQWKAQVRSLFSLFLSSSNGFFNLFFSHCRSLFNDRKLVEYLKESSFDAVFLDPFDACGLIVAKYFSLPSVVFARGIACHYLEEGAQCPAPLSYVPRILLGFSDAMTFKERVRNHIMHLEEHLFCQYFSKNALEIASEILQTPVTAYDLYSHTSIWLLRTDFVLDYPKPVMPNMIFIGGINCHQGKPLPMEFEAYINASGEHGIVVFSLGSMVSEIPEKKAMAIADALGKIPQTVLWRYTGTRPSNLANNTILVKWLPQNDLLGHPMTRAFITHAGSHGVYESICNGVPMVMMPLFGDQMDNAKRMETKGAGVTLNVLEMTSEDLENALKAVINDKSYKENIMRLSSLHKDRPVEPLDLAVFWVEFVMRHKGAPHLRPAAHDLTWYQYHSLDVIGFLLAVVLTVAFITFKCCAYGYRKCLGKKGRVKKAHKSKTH
The data set can be described thus: Drug metabolism assessed as recombinant human C-terminal His-tagged UGT1A8-mediated estradiol-3-glucuronide formation at 200 uM after 15 to 60 mins by HPLC analysis in presence of UDPGA. As to conditions: recombinant enzyme. A digest of the protocol:
as §1

Sequence of UDP-glucuronosyltransferase 1A10 (Q9HAW8 26-530 F93G limits assumed): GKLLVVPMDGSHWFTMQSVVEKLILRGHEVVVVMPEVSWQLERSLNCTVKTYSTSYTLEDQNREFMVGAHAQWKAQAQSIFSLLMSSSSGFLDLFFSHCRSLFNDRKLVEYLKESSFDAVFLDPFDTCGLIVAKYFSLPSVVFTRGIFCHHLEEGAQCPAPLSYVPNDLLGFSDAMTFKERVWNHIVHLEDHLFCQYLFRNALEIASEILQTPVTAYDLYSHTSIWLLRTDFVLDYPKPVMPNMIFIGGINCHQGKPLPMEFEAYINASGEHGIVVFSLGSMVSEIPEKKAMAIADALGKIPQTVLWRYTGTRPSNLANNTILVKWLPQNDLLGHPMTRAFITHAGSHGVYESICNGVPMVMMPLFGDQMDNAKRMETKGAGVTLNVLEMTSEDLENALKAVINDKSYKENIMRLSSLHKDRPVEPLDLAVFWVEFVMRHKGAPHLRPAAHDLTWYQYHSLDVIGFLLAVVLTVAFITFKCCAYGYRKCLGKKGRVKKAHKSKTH

With `C[C@]12CC[C@@H]3c4ccc(O)cc4CC[C@H]3[C@@H]1C[C@@H](O)[C@@H]2O` [ESTRIOL], in data set [1], the Km was 13 µM and the Vmax is recorded as 4347 pmol/min/mg.
Regarding `C[C@]12CC[C@@H]3c4ccc(O)cc4CC[C@H]3[C@@H]1C[C@H](O)[C@@H]2O` [EPIESTRIOL], the Drug metabolism in data set [2] and in data set [3] was 0.5 pmol/min/mg in each case.
In the case of `C[C@@]12CC[C@@H]3c4ccc(O)cc4CC[C@H]3[C@@H]1CC[C@@H]2O`, the Drug metabolism entry in data set [4] and in data set [5] was “metabolite_detected” throughout.
`C[C@]12CC[C@@H]3c4ccc(O)cc4CC[C@H]3[C@@H]1C[C@@H](O)[C@H]2O`: in data set [6], the Km came out at 251 µM and the Vmax is recorded as 1239 pmol/min/mg.
Regarding `C[C@]12CC[C@@H]3c4ccc(O)cc4CC[C@H]3[C@@H]1CC[C@@H]2O` [ESTRADIOL], in data set [7], the Drug metabolism entry is recorded as “metabolite_detected”.
